As a reminder, the IC50 is the concentration needed to halve the response being measured. Higher therefore signals a need for much substance. Usually logD stands for the decadic logarithm of the distribution of all forms, ionised or not, between an organic phase and buffer at a given pH. Read a high logD as higher lipophilicity. Usually Ki stands for the equilibrium dissociation constant of an inhibitor or competing ligand from its target. High values mean a looser hold on the target, low ones a stronger hold on the target. For orientation: Km means the substrate concentration at which the rate is half of its maximum.

A short description of data set [1]: Inhibition of carboxylesterase (unknown origin) using 4-nitrophenyl acetate as substrate by UV-Vis spectrophotometer. On the set-up: species or system Homo sapiens. The procedure, abridged:
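Read-out was 4-nitrophenol released by CaE hydrolysis of 1.0 mmol/L 4-nitrophenyl acetate, measured at 405 nm. Reactions ran in 100 mmol/L potassium phosphate buffer, pH 8.0, at 25 °C. CaE activity was taken as proportional to 4-nitrophenol concentration.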

For data set [2], the target named is T1, Acetylcholinesterase (Homo sapiens, UniProt P22303). As to the kind of experiment: Inhibition of acetylcholinesterase (unknown origin) using acetylthiocholine iodide as substrate after 25 mins by Ellmann method. The procedure, abridged: (§1)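 Modified Ellman assay, triplicate. Compounds dissolved in Tween 80, diluted with water to five concentrations. Mix: enzyme […], substrate (acetylthiocholine iodide or butyrylthiocholine iodide) and test compound in phosphoric acid buffer, pH 8.0, 0.1 mol/L. Incubated 25 min at 30 °C, then terminated. IC50 reported as mean ± SD of three experiments.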
Background: Ellman's reagent forms a yellow product with free thiols.

The target of a further data set is Cholinesterase (Homo sapiens, UniProt P06276). As to the kind of experiment: Inhibition of butyrylcholinesterase (unknown origin) using butyrylthiocholine iodide as substrate after 25 mins by Ellmann method. Summed up: as §1
For a further data set, the species on record is Homo sapiens. Briefly: Selectivity index, ratio of IC50 for butyrylcholinesterase (unknown origin) to IC50 for acetylcholinesterase (unknown origin).
The nature of data set [3]: Octanol-water partition coefficient, log P of the compound at pH 7.4 by shake flask method. The class given is physicochemical. The procedure, abridged: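 Shake flask partition between octanol and PBS (pH 7.4). Mixture shaken at 37 °C overnight, then centrifuged at 2000 rpm for 20 min. Phases analysed by C18 HPLC with methanol-0.1% TEA (85:15, v/v) at 1.0 mL/min and 32 °C, detection at 322 nm. Run in triplicate, log P calculated.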

Data set [4] addresses T1, Acetylcholinesterase. As to the kind of experiment: Potency index, ratio of rivastigmine IC50 to compound IC50 for acetylcholinesterase (unknown origin).
Data set [5] concerns the target T1, Acetylcholinesterase. As to the kind of experiment: Competitive inhibition of acetylcholinesterase (unknown origin) using acetylthiocholine iodide as substrate by Michaelis-Menten plot analysis.
Data set [6] has as its target T1, Acetylcholinesterase. Briefly: Noncompetitive inhibition of acetylcholinesterase (unknown origin) using acetylthiocholine iodide as substrate by Michaelis-Menten plot analysis.
Compound in data set [7]: COc1cc(/C=C/C(=O)Nc2ccccc2)ccc1OCCCCCCN1CCCCC1
Briefly: Mixed type inhibition of acetylcholinesterase (unknown origin) assessed as Km for substrate at 0.18 uM using acetylthiocholine iodide as substrate by Michaelis-Menten plot analysis (reference value: 5.99 mM). Particulars: Homo sapiens.

Compound in data set [8]: COc1cc(/C=C/C(=O)Nc2ccccc2)ccc1OCCCCCCN1CCCCC1
As to the kind of experiment: Mixed type inhibition of acetylcholinesterase (unknown origin) assessed as enzyme Vmax at 0.18 uM using acetylthiocholine iodide as substrate by Michaelis-Menten plot analysis (reference value: 0.027 deltaA/min). Particulars: Homo sapiens.

Compound in data set [9]: COc1cc(/C=C/C(=O)Nc2ccccc2)ccc1OCCCCCCN1CCCCC1
Briefly: Mixed type inhibition of acetylcholinesterase (unknown origin) assessed as Km for substrate at 0.41 uM using acetylthiocholine iodide as substrate by Michaelis-Menten plot analysis (reference value: 5.99 mM). The following applies: Homo sapiens.

Compound in data set [10]: COc1cc(/C=C/C(=O)Nc2ccccc2)ccc1OCCCCCCN1CCCCC1
Briefly: Mixed type inhibition of acetylcholinesterase (unknown origin) assessed as Km for substrate at 0.82 uM using acetylthiocholine iodide as substrate by Michaelis-Menten plot analysis (reference value: 5.99 mM). The following applies: Homo sapiens.

Compound in data set [11]: COc1cc(/C=C/C(=O)Nc2ccccc2)ccc1OCCCCCCN1CCCCC1
Briefly: Mixed type inhibition of acetylcholinesterase (unknown origin) assessed as enzyme Vmax at 0.41 uM using acetylthiocholine iodide as substrate by Michaelis-Menten plot analysis (reference value: 0.027 deltaA/min). Particulars: Homo sapiens.

Compound in data set [12]: COc1cc(/C=C/C(=O)Nc2ccccc2)ccc1OCCCCCCN1CCCCC1
As to the kind of experiment: Mixed type inhibition of acetylcholinesterase (unknown origin) assessed as enzyme Vmax at 0.82 uM using acetylthiocholine iodide as substrate by Michaelis-Menten plot analysis (reference value: 0.027 deltaA/min). The following applies: Homo sapiens.

Cholinesterase, sequence (P06276 whole entry): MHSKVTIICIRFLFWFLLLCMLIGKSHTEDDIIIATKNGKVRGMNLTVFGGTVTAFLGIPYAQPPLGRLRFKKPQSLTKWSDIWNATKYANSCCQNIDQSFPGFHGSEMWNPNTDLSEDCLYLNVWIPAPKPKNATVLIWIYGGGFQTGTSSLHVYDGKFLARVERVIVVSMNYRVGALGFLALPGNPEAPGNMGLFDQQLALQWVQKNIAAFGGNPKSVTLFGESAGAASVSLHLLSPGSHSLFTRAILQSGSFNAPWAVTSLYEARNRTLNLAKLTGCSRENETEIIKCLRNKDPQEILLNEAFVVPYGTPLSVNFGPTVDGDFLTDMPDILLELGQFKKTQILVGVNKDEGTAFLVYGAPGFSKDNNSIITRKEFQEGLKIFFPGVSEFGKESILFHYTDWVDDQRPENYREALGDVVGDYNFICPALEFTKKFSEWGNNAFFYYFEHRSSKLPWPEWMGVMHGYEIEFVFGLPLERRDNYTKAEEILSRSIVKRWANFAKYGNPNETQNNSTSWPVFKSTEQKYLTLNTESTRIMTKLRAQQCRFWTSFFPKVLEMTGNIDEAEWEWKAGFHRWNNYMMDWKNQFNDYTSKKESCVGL

Regarding `COc1cc(/C=C/C(=O)Nc2ccccc2)ccc1OCCCCCCN1CCCCC1`, the figures for the IC50 (in data set [1]; on Acetylcholinesterase [2]; on Cholinesterase) were greater than 500 µM, 710 nM and 13 µM, respectively. For the same molecule, the Ratio IC50 in the data set listed under Homo sapiens came to 18.3; on Acetylcholinesterase [4], 15. The molecule also had a logD in [3] of 1.77. Further, the figures for the Ki at Acetylcholinesterase [5] and at Acetylcholinesterase [6] were 480 nM and 920 nM, respectively.

As for `COc1cc(/C=C/C(=O)Nc2ccccc2)ccc1OCCCCCCN1CCCC1`, the values for the IC50 (in [1]; against Acetylcholinesterase [2]; against Cholinesterase) were greater than 500 µM, 1110 nM and 2.23 µM, respectively. For the same molecule, the Ratio IC50 stood at 2.01 in the data set filed under Homo sapiens and 9 at Acetylcholinesterase [4]. Further, the logD in data set [3] was 1.76.

B1: Acetylcholinesterase (Homo sapiens), P22303 (protein)
chain: MRPPQCLLHTPSLASPLLLLLLWLLGGGVGAEGREDAELLVTVRGGRLRGIRLKTPGGPVSAFLGIPFAEPPMGPRRFLPPEPKQPWSGVVDATTFQSVCYQYVDTLYPGFEGTEMWNPNRELSEDCLYLNVWTPYPRPTSPTPVLVWIYGGGFYSGASSLDVYDGRFLVQAERTVLVSMNYRVGAFGFLALPGSREAPGNVGLLDQRLALQWVQENVAAFGGDPTSVTLFGESAGAASVGMHLLSPPSRGLFHRAVLQSGAPNGPWATVGMGEARRRATQLAHLVGCPPGGTGGNDTELVACLRTRPAQVLVNHEWHVLPQESVFRFSFVPVVDGDFLSDTPEALINAGDFHGLQVLVGVVKDEGSYFLVYGAPGFSKDNESLISRAEFLAGVRVGVPQVSDLAAEAVVLHYTDWLHPEDPARLREALSDVVGDHNVVCPVAQLAGRLAAQGARVYAYVFEHRASTLSWPLWMGVPHGYEIEFIFGIPLDPSRNYTAEEKIFAQRLMRYWANFARTGDPNEPRDPKAPQWPPYTAGAQQYVSLDLRPLEVRRGLRAQACAFWNRFLPKLLSATDTLDEAERQWKAEFHRWSSYMVHWKNQFDHYSKQDRCSDL
With B1, the Km in [7] stood at 6.69 mM; in data set [9], 7.71 mM; in data set [10], 8.85 mM. In addition, the Vmax was 0.023 deltaA/min in [8], 0.019 deltaA/min in data set [11] and 0.015 deltaA/min in [12].

Values taken from ChEMBL document CHEMBL3994591, “Novel ferulic amide derivatives with tertiary amine side chain as acetylcholinesterase and butyrylcholinesterase inhibitors: The influence of carbon spacer length, alkylamine and aromatic group” (Eur J Med Chem, 2017).
